Screening data from PubChem.
In the library only some 2.6% were active in any assay of this set; here they are far more common.
SKN-1 inh = suppressors of acrylamide-induced Pgst-4::GFP reporter in worms, primary screen, SKN-1 inhibitor project, whole organism, uHTS, GFP/RFP fluorescence ratio, strain VP596; inhibition, % at 21.8 µM; AID 624304, 2012; actives 0.49% (n = 360,000); C. elegans VP596 Pgst-4::GFP/RFP ratio, 24 h;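 active = interference check ratio from 0.5 to 1.5 plus GFP to RFP signal ratio inhibition reaching or exceeding a fixed threshold, cut at about 30% in these data, passing the limit was not always enough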
Rce1 inh = yeast Rce1p protease inhibitors, primary screen, biochemical, fluorescence, cell-free homogeneous; actives 0.27% (n = 290,000); yeast membranes, quenched prenylated peptide cleavage fluorescence; AID 2563, 2010; calls only; CAAX prenyl protease 2 (Saccharomyces cerevisiae (strain ATCC 204508 / S288c)), Q03530;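 active = fall in fluorescence gain of 50% or more versus controls, with final raw signal at or below 3038400; inconclusive = same 50% fall but final raw signal above 3038400; inactive = fall in fluorescence gain under 50%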;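 also: plate controls were neutral control wells for no effect and wells lacking membranes for full effect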
GRK2 aptamer HTS = compounds blocking aptamer binding on GRK2 – biochemical, human GRK2, bead flow cytometry, HTS, primary screen; actives 0.59% (n = 330,000); inhibition of aptamer binding, % at 10 µM; FAM-aptamer displacement from GRK2; Beta-adrenergic receptor kinase 1 (Homo sapiens), P25098;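 active = inhibition of aptamer binding above 40%, roughly 3 SD of noise, on plates passing a quality check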;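 also: median bead fluorescence of bound FAM aptamer so fluorescent compounds give negative values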
Rin1-Abl PPI inh = inhibitors of Rin1-Abl protein binding, primary screen, biochemical, TR-FRET; Tyrosine-protein kinase ABL1 (Homo sapiens) + Ras and Rab interactor 1 (Homo sapiens), …; inhibition, % at 7.35 µM; actives 0.4% (n = 360,000); in the data active = inhibition above about 5%, passing the limit was not always enough
Myeloid diff 2 = induction of myeloid progenitor differentiation, primary screen, cell-based, flow cytometry, MLPCN library. ER-HoxA9 myeloid progenitors, lysozyme-GFP differentiation. calls only at 10 µM. actives 1% (n = 360,000). AID 624256, 2012;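 active = normalized GFP-positive differentiation at or above the plate's own cutoff, the solvent-only control mean plus 3 SD; inconclusive = no clear call, values can overlap the other calls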;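 also: cells exposed to compound for four days before flow analysis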
T cell HTS = modulators of CD8 T cell-vesicle binding, primary screen, mouse 2C CD8+ T cells, flow cytometry; AID 2052, 2009; 2C CD8+ T cell-vesicle binding; active compounds read low; actives 0.068% (n = 330,000); response (vesicle binding), % at 7 µM;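 active = response, share of CD8 T cells binding vesicles, and their 90th percentile fluorescence all below set limits, cut at about 80% in these data, passing the limit was not always enough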;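 also: values below 100% mean blocked vesicle binding to the CD8+ T cells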
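Also added: QL9-peptide-loaded Drosophila micro-vesicles bearing Ld, ICAM-1 and B7-1; Test system: purified 2C TCR transgenic mouse naive CD8+ T cells; Measured by: cytometric PE anti-B7-1 and Alexa647 anti-CD8 signals after 1% paraformaldehyde fixation; Timing: binding step 1.5 h, 37 °C, antibody labelling 20 min, ice.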
Rin1-Abl confirm = Rin1-Abl binding inhibitor retest, confirmation, biochemical, TR-FRET | actives 49% (n = 1,300) | inhibition, % at 7.35 µM | purified proteins | shares compounds with Rin1-Abl PPI inh
GFP quencher = GFP fluorescence inhibitors and quenchers, artefact control for Rin1-Abl interaction inhibitor project, biochemical | shares compounds with Rin1-Abl PPI inh | inhibitors/quenchers counterscreen | inhibition, % at 6.75 µM | actives 8.5% (n = 1,300) | AID 602125, 2011;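 also: ABL1-eGFP fusion protein alone without its partner RIN1-SBP; 0% = protein with vehicle and 100% = wells lacking protein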
GFP quench DR = GFP fluorescence inhibitors and quenchers, dose response, artefact control for Rin1-Abl interaction inhibitor project, biochemical | shares compounds with Rin1-Abl PPI inh | GFP fluorescence interference/quenching counterscreen | IC50, µM | 230 tested, under 10 active | AID 602182, 2012; call rule not given here;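 also: ABL1-eGFP fusion protein alone without its RIN1 binding partner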
* = called active by the depositor; i = inactive; u = inconclusive; x = no result given. Rule as the data show it, unless noted: active = inhibition above about 6.5%; inactive = the rest.

SMILES	SKN-1 inh	Rce1 inh	GRK2 aptamer HTS	Rin1-Abl PPI inh	Myeloid diff 2	T cell HTS	Rin1-Abl confirm	GFP quencher	others
COc1cccc(C(=O)CC(C#N)c2ccc(F)cc2)c1 (centres undefined)	1	i	1	2	i	271	x	x
COCCN(CCOC)C(=O)CSc1ccc(S(=O)(=O)N2CCN(C)CC2)cn1	-2	x	2	12*	i	289	26*	1	GFP quench DR=>68
CC(=O)c1sc(NC(=O)c2ccc(Br)o2)nc1C	11	i	0	12*	i	357	-4	1
Cc1cc(NC(=O)CCCn2cnc([N+](=O)[O-])n2)no1	25	i	0	4	i	242	x	x
Cc1ccc(C(=O)N[C@H](C(=O)Nc2cc(Cl)cc(Cl)c2)C(C)C)cc1	11	i	0	5.8*	i	208	-1	-1
COc1cccc(C2/C(=C(\O)c3ccc4c(c3)OCCO4)C(=O)C(=O)N2CCCN2CCOCC2)c1OC (centres undefined)	1	i	1	-3	i	476	x	x
CCOC(=O)c1ccc(CNC(=O)C(Cc2c[nH]c3ccccc23)NC(C)=O)o1 (centres undefined)	-5	i	0	8.1*	i	319	2	-1
COc1ccc(NC(=O)Cn2c(=O)n(CC3CCCO3)c(=O)c3cc(OC)c(OC)cc32)cc1OC (centres undefined)	-8	i	0	9.9*	i	572	8.8*	0
O=C(/C=C/c1cccc([N+](=O)[O-])c1)N1CCN(c2ccccc2F)CC1	14	i	0	0	i	211	x	x
Cc1cccc(-n2c(SCC(=O)NCc3ccco3)nnc2-c2ccco2)c1	-8	i	0	5	i	315	x	x
CCCCOc1ccc(C(=O)N2CCN(CC(=O)Nc3ccc(C)cc3)CC2)cc1OC	8	i	0	8.6*	i	315	11*	-1
CC(C)CNC1=CC(=O)CC(c2ccco2)C1 (centres undefined)	-8	i	4	5.9*	i	201	0	4
O=C(Nn1cnc2ccccc2c1=O)c1ccc(Br)cc1	-17	i	0	13*	i	145	-1	-1
CN(C)/C=C/C(=O)c1ccc(-n2cccc2)cc1	2	i	2	2	i	320	x	x
CCN(C(=O)CN1C(=O)S/C(=C\c2ccc(Cl)cc2)C1=O)C1CCS(=O)(=O)C1 (centres undefined)	-3	i	1	0	i	258	x	x
CC1=CC(C)(C)[N+](C)(C)c2ccc(C)cc21	9	i	0	10*	i	343	-1	0
O=C(Nc1ccccc1)N1CCCC1c1cccs1 (centres undefined)	11	i	1	1	i	286	x	x
O=c1c2ccccc2cnn1Cc1ccc(Br)cc1F	19	i	1	5	i	280	x	x
Cn1c(=O)c2c(nc(NCc3ccco3)n2Cc2ccccc2Cl)n(C)c1=O	-1	i	0	7.1*	i	264	6.7*	0
CC(=O)NC(c1ccco1)c1cc(Cl)c2cccnc2c1O (centres undefined)	13	x	x	11*	i	x	11*	3
O=C(Nc1ccnn1C1CCN(Cc2ccc(CO)o2)CC1)c1ccccc1	-2	i	1	4	i	688	x	x
O=C(NC1CCCCC1)C1c2ccccc2OCC(=O)N1CCc1ccccc1 (centres undefined)	8	x	x	x	i	x	x	x
CCOC(=O)C1CCN(C(=O)Nc2ccc(NC(=O)C3CCN(C(=O)OCC)CC3)cc2)CC1	-2	i	0	14*	i	444	11*	0
CCCCn1c(=O)[nH]c(=O)c2c1nc(-c1ccc(OCCC)c(OCC)c1)n2CCOC	10	i	1	-1	i	437	x	x
COCCNC(=O)c1cc2c(c(-c3cccc(C#Cc4ccc(OC)c(OC)c4)c3)n1)[C@H](CCO)N(S(=O)C(C)(C)C)C2 (some centres undefined)	9	x	x	1	i	x	x	x
SMILES	SKN-1 inh	Rce1 inh	GRK2 aptamer HTS	Rin1-Abl PPI inh	Myeloid diff 2	T cell HTS	Rin1-Abl confirm	GFP quencher	others
CCN1C(=O)[C@@H]2[C@@H]3CN(S(=O)(=O)c4ccc(C)cc4)[C@@H](c4ccccc4F)[C@@H]3C(=O)C[C@@H]2C1=O	7	x	x	1	i	x	x	x
Cc1ccc(NC(=O)CSc2nnc(CN3CCOCC3)n2C)cc1C	19	x	0	4	i	366	x	x
O=C(c1ccc2ccccc2c1)C1CCCN(C(=O)c2cccnc2)C1 (centres undefined)	-14	i	0	6.9*	i	342	-5	0
CC(C(=O)O)N1C(=O)/C(=C/C=C/c2ccco2)SC1=S (centres undefined)	9	i	98*	13*	i	244	9.7*	20*
Cc1ccc2c(c1)C(c1ccccc1)N(C(=O)c1c(F)cccc1Cl)CC(=O)N2 (centres undefined)	17	i	2	0	i	i	x	x
O=C1CCCCC1C1(O)C(=O)Nc2ccccc21 (centres undefined)	1	x	x	-2	i	x	x	x
CN(C)c1cccc(CNC(=O)c2ccc3nc([C@@H]4O[C@H](CO)[C@H](O)[C@H](O)[C@H]4O)[nH]c3c2)c1	-2	x	x	14*	i	x	-1	-1
C[C@H](CO)N1C[C@H](C)[C@@H](CN(C)Cc2ccc(-c3ccccc3)cc2)Oc2c(NS(=O)(=O)c3cn(C)cn3)cccc2C1=O	-4	x	0	36*	i	712	29*	-2
CC1(c2nnc(-c3ccncc3)o2)CC(c2ccc([N+](=O)[O-])cc2)=NO1 (centres undefined)	2	i	x	18*	i	x	21*	0
Cc1cnc(CNC(=O)c2ccc3oc(Cc4ccc(Cl)cc4)nc3c2)cn1	-18	i	0	-2	i	321	x	x
